Series [1] has as its system Chorioallantoic membrane. Kind of series: Antiangiogenic activity in Leghorn chicken fertilized egg chorioallantoic membrane at 10 nM/egg measured after 48 hrs by CAM assay. As to conditions: Gallus gallus. The format is functional, tissue-based. In a few lines:
(§1)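 Fertile Leghorn eggs incubated at 37.8°C, 40% humidity; window opened on day 7; compound, sunitinib or 0.9% NaCl mixed with DMSO applied on filter paper onto CAM; 48 h incubation, methanol fixation, photography; nascent vessels counted.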

Series [2] deals with Chorioallantoic membrane. Briefly: Antiangiogenic activity in Leghorn chicken fertilized egg chorioallantoic membrane assessed as impaired neovascularization with absence of vascular networks at 10 nM/egg measured after 48 hrs by CAM assay. The format is functional, tissue-based. As to conditions: Gallus gallus. In a few lines:
as §1

Series [3] has as its system HUVEC. Kind of series: Antimigratory activity in HUVEC assessed as reduction in VEGF-induced cell migration at 2.5 uM measured after 24 hrs by wound healing assay relative to control. The format is functional. As to conditions: Homo sapiens. In a few lines: (§2)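 Confluent HUVECs starved 12 h in M200 with 2% FBS, scratched with pipette tip; fresh M200 with 25 ng/mL VEGF plus vehicle, 2.5 μM sunitinib or compound (1, 2.5 μM); wound imaged at 0, 6, 12 and 24 h by inverted microscopy.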

Series [4] concerns HUVEC. Briefly: Antiinvasive activity in HUVEC assessed as inhibition of VEGF-induced cell invasion after 6 hrs by crystal violet staining based transwell assay. The format is functional. As to conditions: Homo sapiens. The essentials: (§3)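 Transwell: 1×10⁴ HUVECs in serum-free M200 in top chamber with vehicle or compound; bottom chamber M200 with 10% FBS; 6 h at 37°C; cells on membrane underside fixed in 4% paraformaldehyde, stained 0.1% crystal violet, imaged and counted.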

Series [5] deals with HUVEC. Briefly: Antiinvasive activity in HUVEC assessed as inhibition of VEGF-induced cell invasion at 1 uM after 6 hrs by crystal violet staining based transwell assay relative to control. The format is functional. As to conditions: Homo sapiens. In a few lines: as §3
Series [6] relates to HUVEC. Briefly: Antiangiogenic activity in HUVEC assessed as inhibition of VEGF-induced capillary like tube formation preincubated with VEGF for 20 mins followed by compound addition measured after 6 hrs by matrigel based tube formation assay. The format is functional, cell-based. As to conditions: Homo sapiens. In a few lines:
(§4)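 Matrigel (100 μL) set 1 h at 37°C; 2×10⁴ HUVECs in M200 with 10% FBS added per well plus 10 ng/mL VEGF; compound added after 20 min; incubated 6 h at 37°C, then capillary-like structures photographed.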

Series [7] deals with HUVEC. Briefly: Antiangiogenic activity in HUVEC assessed as inhibition of VEGF-induced capillary like tube formation at 1 uM preincubated with VEGF for 20 mins followed by compound addition measured after 6 hrs by matrigel based tube formation assay relative to control. The format is functional. As to conditions: Homo sapiens. The essentials: as §4
The next series concerns Aorta. Kind of series: Inhibition of VEGF-induced capillary sprouting in Sprague-Dawley rat aortic ring at 20 uM treated for every 3 days for 7 days measured on day 7 by inverted microscopy relative to control. The format is functional. In a few lines:
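Aortas from anesthetized Sprague-Dawley rats cut into 1-mm rings and embedded in Matrigel for 1 h at 37°C. Rings starved 1 day, then cultured in opti-MEM with 2.5% FBS and 30 ng/mL VEGF plus compound. Treatment renewed every 3 days for 7 days. Sprouting imaged on day 7 by inverted microscopy.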

The test system of series [8] is HUVEC. Kind of series: Induction of apoptosis in VEGF-stimulated HUVEC assessed as late apoptotic cells at 1 uM after 24 hrs by Annexin V-FITC/propidium iodide staining based flow cytometric analysis (reference value: 11.3%). The format is cell-based. As to conditions: human. In a few lines:
(§5)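 HUVECs plated at 5×10^5 per well and treated 24 h with 1, 5, 10 or 20 μM. Detached and adherent cells were pooled, washed in ice-cold PBS and resuspended in fresh medium. 1×10^5 cells were stained with annexin-V-FITC in annexin-V buffer for 20 min in the dark, then PI (50 μg/mL) was added. Read-out by flow cytometry.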

Series [9] has as its system HUVEC. Briefly: Induction of apoptosis in VEGF-stimulated HUVEC assessed as early apoptotic cells at 5 uM after 24 hrs by Annexin V-FITC/propidium iodide staining based flow cytometric analysis (reference value: 7%). The format is cell-based. As to conditions: human. In a few lines: as §5
In series [10] the test system is HUVEC. Kind of series: Induction of apoptosis in VEGF-stimulated HUVEC assessed as necrotic cells at 5 uM after 24 hrs by Annexin V-FITC/propidium iodide staining based flow cytometric analysis (reference value: 12.1%). The format is cell-based. As to conditions: human. In a few lines: as §5
In series [11] the test system is HUVEC. Kind of series: Induction of apoptosis in VEGF-stimulated HUVEC assessed as late apoptotic cells at 10 uM after 24 hrs by Annexin V-FITC/propidium iodide staining based flow cytometric analysis (reference value: 11.3%). The format is cell-based. As to conditions: human. The essentials:
as §5

Series [12] relates to HUVEC. Briefly: Induction of apoptosis in VEGF-stimulated HUVEC assessed as caspase-3 cleavage at 1 to 20 uM by Western blot analysis. The format is cell-based. As to conditions: human.
Series [13] is described as follows: Induction of apoptosis in human HT-29 cells assessed as viable cells at 10 uM after 24 hrs by Annexin V-FITC/propidium iodide staining based flow cytometric analysis (reference value: 80.8%). As to conditions: read-out: Activity. The format is cell-based.
In series [14] the test system is HT-29. Kind of series: Induction of apoptosis in human HT-29 cells assessed as late apoptotic cells at 20 uM after 24 hrs by Annexin V-FITC/propidium iodide staining based flow cytometric analysis (reference value: 13.4%). The format is cell-based. As to conditions: ht-29, 24 h.
In series [15] the target is Vascular endothelial growth factor receptor 2 (Homo sapiens) (UniProt P35968). Briefly: Inhibition of VEGFR2 in VEGF-stimulated HUVEC assessed as downregulation of STAT3 phosphorylation at Tyr705 residue at 1 to 10 uM pre-incubated for 2 hrs followed by VEGF stimulation and measured after 15 mins by Western blot analysis. The format is cell-based.
Chain of Vascular endothelial growth factor receptor 2 (Homo sapiens) (P35968 whole entry): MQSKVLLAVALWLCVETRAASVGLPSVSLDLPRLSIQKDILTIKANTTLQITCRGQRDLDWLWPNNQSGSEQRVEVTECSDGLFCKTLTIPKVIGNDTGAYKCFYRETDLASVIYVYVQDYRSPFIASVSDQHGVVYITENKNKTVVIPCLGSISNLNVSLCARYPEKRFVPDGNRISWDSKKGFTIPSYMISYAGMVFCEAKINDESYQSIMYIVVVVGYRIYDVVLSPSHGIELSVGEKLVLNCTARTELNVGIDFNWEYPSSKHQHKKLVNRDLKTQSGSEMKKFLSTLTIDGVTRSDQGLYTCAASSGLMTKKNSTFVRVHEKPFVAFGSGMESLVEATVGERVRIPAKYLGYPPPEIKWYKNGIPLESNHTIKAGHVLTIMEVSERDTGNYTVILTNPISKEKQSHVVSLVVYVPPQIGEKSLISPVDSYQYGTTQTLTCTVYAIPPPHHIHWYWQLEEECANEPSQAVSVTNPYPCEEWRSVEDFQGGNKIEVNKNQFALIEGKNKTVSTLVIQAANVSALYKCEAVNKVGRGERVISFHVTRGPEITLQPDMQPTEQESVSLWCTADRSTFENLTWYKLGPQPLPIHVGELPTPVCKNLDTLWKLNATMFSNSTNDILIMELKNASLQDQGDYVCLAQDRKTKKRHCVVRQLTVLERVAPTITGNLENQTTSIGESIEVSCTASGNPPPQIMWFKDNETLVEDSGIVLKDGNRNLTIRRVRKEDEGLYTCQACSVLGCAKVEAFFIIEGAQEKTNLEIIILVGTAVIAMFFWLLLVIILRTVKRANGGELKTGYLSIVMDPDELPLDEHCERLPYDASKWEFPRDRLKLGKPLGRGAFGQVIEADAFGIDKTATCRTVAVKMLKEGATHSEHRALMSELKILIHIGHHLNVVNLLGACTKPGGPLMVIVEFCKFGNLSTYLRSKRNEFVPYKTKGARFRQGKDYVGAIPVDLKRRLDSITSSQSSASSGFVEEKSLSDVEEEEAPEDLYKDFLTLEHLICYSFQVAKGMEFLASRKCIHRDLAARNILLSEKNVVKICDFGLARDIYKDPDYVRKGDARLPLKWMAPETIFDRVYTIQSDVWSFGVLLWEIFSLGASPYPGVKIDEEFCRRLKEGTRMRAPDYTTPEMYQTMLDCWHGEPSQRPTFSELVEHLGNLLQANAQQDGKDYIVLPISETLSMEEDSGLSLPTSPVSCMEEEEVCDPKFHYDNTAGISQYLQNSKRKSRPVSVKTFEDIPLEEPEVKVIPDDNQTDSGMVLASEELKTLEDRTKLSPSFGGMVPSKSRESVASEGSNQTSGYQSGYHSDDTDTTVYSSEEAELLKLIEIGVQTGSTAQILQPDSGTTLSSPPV
Series [16] concerns HUVEC. Kind of series: Effect on total AKT expression in VEGF-induced HUVEC at 1 to 20 uM pre-incubated for 2 hrs followed by VEGF stimulation and measured after 15 mins by Western blot analysis. The format is ADME, cell-based. As to conditions: human, 0.25 h. In a few lines:
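HUVECs serum-starved overnight, pretreated with compound (methods: 1, 2.5, 5, 10 μM for 2 h; legend: 1, 5, 10, 20 μM for 1.5 h), then VEGF 50 ng/mL (methods: VEGF165, 15 min; legend: 30 min); lysates equalized by Bradford, ~20 μg protein resolved on gradient SDS-PAGE, immunoblotted, ECL detection.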

Series [17] has as its system HUVEC. Briefly: Inhibition of Akt/mTOR signalling in VEGF-induced HUVEC assessed as reduction in P70S6K phosphorylation at Thr389 residue pre-incubated for 1.5 hrs followed by VEGF stimulation and measured after 30 mins by Western blot analysis. As to conditions: Homo sapiens. The format is cell-based. The essentials:
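HUVECs were starved overnight, pretreated 1.5 h with 1, 5, 10 or 20 μM, then stimulated with VEGF (50 ng/mL) for 30 min. Lysates were equalized by Bradford assay, about 20 μg protein was resolved on gradient SDS-PAGE and immunoblotted with phospho-specific antibodies. Detection by HRP secondary antibodies and ECL.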

For series [18], the system named is HT-29. Briefly: Inhibition of Akt/mTOR signalling in human HT-29 cells assessed as reduction in STAT3 phosphorylation at Tyr705 residue incubated for 24 hrs by immunoblot analysis. The format is cell-based. The essentials:
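HT29 cells were exposed to the indicated concentrations for 24 h. Cell lysates were then immunoblotted for the phosphorylated proteins.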

Series [19] relates to HT-29. Kind of series: Antitumor activity against human HT-29 cells xenografted in mouse assessed as reduction in mTOR phosphorylation in tumor at 20 to 60 mg/kg, po administered every other day for 3 weeks and measured at 20 days post treatment by immunohistochemical staining. The format is functional, organism-based.
For series [20], the system named is HT-29. Briefly: Downregulation of MMP2 expression in human HT-29 cells after 24 hrs by immunoblot analysis. The format is functional, cell-based.
The test system of series [21] is HUVEC. Briefly: Antimigratory activity in HUVEC assessed as reduction in VEGF-induced cell migration measured after 6 to 24 hrs by wound healing assay. The format is functional, cell-based. As to conditions: Homo sapiens. The essentials:
as §2

The source made the active and inactive calls. The rule behind the calls is not given here.

In the case of `COc1ccc(NC(=O)c2cccc(/C=C3\CC(=O)N(c4ccc(C)cc4)C3=O)c2)cc1`, the result with Chorioallantoic membrane [1] and in the series on Chorioallantoic membrane [2] was Active. In the series with HUVEC [3], the inhibition at 2.5 µM was determined as 60%. For the same molecule, the inhibition entry in the series with HUVEC [4], in the series with HUVEC [6], in the series with HUVEC [17], with HT-29 [18], with HT-29 [20] and in the series with HUVEC [21] was “Dose-dependent effect” in each case. For the same molecule, the inhibition at 1 µM in the series on HUVEC [5] came to 20%; in the series with HUVEC [7], 30%. The molecule also displayed an inhibition at 20 µM in the series with Aorta of 95%. The Activity in the series on HUVEC [8] is reported as 10.4%; with HUVEC [9] it was 10.1%; in the series on HUVEC [10] it was 4.8%; in the series with HUVEC [11] it was 11.7%; with HUVEC [12] it was “Non-Toxic”; with HT-29 [14], 17.1%. Besides, the Activity result in the series with HUVEC [16] is on record as “Not Active”. In addition, in series [13], the viability at 24 h, 10 µM is 77.2%. Moreover, the inhibition result (in [15]; in the series on HT-29 [19]) was “Active” in each case.

Values taken from ChEMBL document CHEMBL4396917, “Synthesis and biological evaluation of novel benzylidene-succinimide derivatives as noncytotoxic antiangiogenic inhibitors with anticolorectal cancer activity in vivo” (Eur J Med Chem, 2019).
